Measured values as given in paper PMC2121072 (The Journal of Cell Biology, 1996).

Legend:
fusion proteins = assay: Competition of labeled ATP binding to fusion proteins; conditions: excess of cold, nonlabeled competitor nucleotide
PDZ domains = assay: Nucleotide binding with radiolabeled GTP; conditions: data not shown
[1] = biological target: T1, GST-PDZ 1+2+3 fusion protein of hDlg (Homo sapiens, UniProt Q12959); assay: Surface plasmon resonance; type: binding; conditions: 0.5 or 2.0 mM ATP-Mg2+ complex; orientation of the experiment not stated; data not shown
T1 sequence (Q12959 201-584): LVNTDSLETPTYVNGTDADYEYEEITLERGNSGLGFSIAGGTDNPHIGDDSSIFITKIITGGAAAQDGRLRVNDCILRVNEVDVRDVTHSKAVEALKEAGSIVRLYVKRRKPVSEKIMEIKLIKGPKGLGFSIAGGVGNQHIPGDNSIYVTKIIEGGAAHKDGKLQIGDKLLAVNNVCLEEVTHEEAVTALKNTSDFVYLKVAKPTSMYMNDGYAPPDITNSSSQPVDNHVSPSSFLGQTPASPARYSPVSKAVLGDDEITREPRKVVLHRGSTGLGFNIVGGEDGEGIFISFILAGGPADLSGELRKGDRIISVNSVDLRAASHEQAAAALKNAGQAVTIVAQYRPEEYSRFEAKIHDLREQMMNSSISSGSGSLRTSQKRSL

[2] = biological target: T1, GST-PDZ 1+2+3 fusion protein of hDlg; assay: Solution nitrocellulose filter ATP-binding assay, GST-PDZ1+2+3 of hDlg; conditions: Scatchard analysis, Fig. 4 inset
In short: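 Scatchard: 2.0 µg glutathione-eluted, dialysed GST-PDZ1+2+3 incubated in solution with increasing ATP concentrations plus [γ-32P]ATP, 3 h on ice in Hepes pH 7.6 buffer containing 1.0 mM MgCl2. Bound label captured on nitrocellulose filter, washed, scintillation-counted. Parallel GST control at each ATP concentration; cold ATP quantified by absorbance at 259 nm; each value is the average of duplicates.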

PDZ 3 domain of hDlg = assay: Solution filter ATP-binding assay, PDZ3 of hDlg; set-up: species or system human; conditions: 100 nM cold ATP, pH 7.6, 3 h on ice, Fig. 3 B
In short: (§1)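 Solution assay: purified protein (GST fusions eluted from glutathione beads with 5.0 mM reduced glutathione, then dialysed into binding buffer) incubated with [γ-32P]ATP (100-500 nCi) plus 100 nM cold ATP. Buffer: 10 mM Hepes pH 7.6, 50 mM KCl, 75 mM NaCl, 1.0 mM MgCl2, 1.0 mM EGTA. Incubated 3 h on ice, filtered through nitrocellulose, washed, scintillation-counted. GST or BSA nonspecific controls; duplicate or triplicate.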

[3] = system: GST-PDZ3 fusion protein of Dlg; assay: In vitro ATP binding, Dlg GST-PDZ3; set-up: species or system Drosophila; conditions: data not shown
In short: as §1

| SMILES | binding of labeled ATP in presence of competitor (fusion proteins) | binding of radiolabeled GTP (PDZ domains) | effect of ATP on GST-PDZ 1+2+3 / Kv1.4 peptide binding affinity [1] | ATP binding sites (Scatchard) [2] | ATP binding (PDZ 3 domain of hDlg) | ATP binding [3] |
| --- | --- | --- | --- | --- | --- | --- |
| Nc1nc2c(ncn2[C@@H]2O[C@H](COP(=O)(O)OP(=O)(O)OP(=O)(O)O)[C@@H](O)[C@H]2O)c(=O)[nH]1 [GTP] | succeeded | no binding |  |  |  |  |
| Nc1ncnc2c1ncn2[C@@H]1O[C@H](COP(=O)(O)OP(=O)(O)OP(=O)(O)O)[C@@H](O)[C@H]1O [ATP] | failed |  | No effect on the binding affinity | single class of binding sites | inactive for ATP binding | binds ATP in vitro |
